Data set [1] relates to inguinal lymph node of C57BL/6 mice. The data set can be described thus: lymphatic clearance from inguinal lymph node, NIR fluorescence imaging. It counts as in vivo, mouse. Particulars: for percent of maximal fluorescence intensity retained over the study period: intradermal, 0–50 min, normalized to maximum. In outline:
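C57BL/6 mice were induced with 2–3% isoflurane and kept under <1% for 50 min at 37°. […] A region near the inguinal node was imaged at 200 ms/frame at 0.5, 2.5, 15, 30 and 50 min. Signal was normalized to each agent's maximum node intensity; Student's t test, α = 0.05.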

Data set [2] is described as follows: water-octanol partition coefficient. It counts as physicochemical.
Data set [3] concerns lymphatic vasculature of C57BL/6 mice. The data set can be described thus: in vivo NIR fluorescence lymphatic imaging. As to conditions: intradermal 20 μL of 500 μM ICG or 100 μM cABD-IRDye800. Also on record: species or system mouse. A digest of the protocol: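 Shaved female C57BL/6 mice, 6–7 weeks old, under 2–3% isoflurane on a 37° heating pad (~30 min per animal). Intradermal injection at the tail base, with the injection site taped over. Illumination by a 785 nm laser diode (80 mW) expanded to an ~8 cm area. EMCCD capture through an 830 nm bandpass filter at 200 ms per frame. Mice monitored during and after imaging.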

Data set [4] can be described thus: fluorescence optical properties. Format: physicochemical. Particulars: 785/830 nm.
The conditions of data set [5]: reference standard; ref [53]; cited from earlier work.
The conditions of data set [6]: ref [27], cited from earlier work.
A short description of data set [7]: HPLC degradation study of ICG in saline. As to conditions: 100 μg/mL ICG in saline, by 25 h. Format: physicochemical.
The target in data set [8] is mouse serum albumin (mouse, UniProt P07724 25-608). As to the kind of experiment: SPR.

Where two headings read alike, the source gives them in different places. Where a SMILES comes first, the peptide text is derived from it. Bridges are numbered along the chain shown (N, C = ends). Where no end group is shown, it is not given here. The star is where a group is joined. IRDye800CW = CC1(C)C(/C=C/C2=C(Oc3ccc(S(=O)(=O)O)cc3)C(=C/C=C3/N(CCCCS(=O)(=O)O)c4ccc(S(=O)(=O)O)cc4C3(C)C)/CCC2)=[N+](CCCCCC(=O)*)c2ccc(S(=O)(=O)[O-])cc21

Results on four molecules are retold here after article PMC3346932 (Molecular Imaging and Biology, 2011).

Consider `CC1(C)C(/C=C/C2=C(Oc3ccc(S(=O)(=O)O)cc3)C(=C/C=C3/N(CCCCS(=O)(=O)O)c4ccc(S(=O)(=O)[O-])cc4C3(C)C)/CCC2)=[N+](CCCCCC(=O)O)c2ccc(S(=O)(=O)O)cc21` [IRDye800], for which, in data set [1] (intradermal 20 μL of 100 μM, 50 min), the “percent of maximum fluorescence remaining at 50 min” value is recorded as “less than 30%”.

As for `CC[C@H](C)[C@H](NC(=O)[C@H](CC(C)C)NC(=O)[C@H](CCCNC(=N)N)NC(C)=O)C(=O)N[C@@H](CCC(=O)O)C(=O)N[C@@H](CC(=O)O)C(=O)N[C@H](C(=O)N[C@H]1CSSC[C@@H](C(=O)N[C@@H](CC(C)C)C(=O)N[C@@H](Cc2c[nH]c3ccccc23)C(=O)N[C@@H](CCC(=O)O)C(=O)N[C@@H](CC(=O)O)C(=O)N[C@@H](CC(=O)O)C(=O)N[C@@H](CCCCNC(=O)CCCCCN2C(=CC=C3CCCC(C=CC4=[N+](CCCCS(=O)(=O)O)c5ccc(S(=O)(=O)[O-])cc5C4(C)C)=C3Oc3ccc(S(=O)(=O)O)cc3)C(C)(C)c3cc(S(=O)(=O)O)ccc32)C(N)=O)NC(=O)CNC(=O)[C@H](Cc2c[nH]c3ccccc23)NC(=O)[C@H](CCCNC(=N)N)NC(=O)[C@@H]2CCCN2C(=O)[C@H](CC(C)C)NC1=O)[C@@H](C)CC` [cABD-IRDye800] (Ac-RLIEDICLPRWGCLWEDDK(IRDye800CW)-NH2; disulfide 7-13; N-terminus and C-terminus assumed), the logP in data set [2] was -0.53. Further, the “adverse events during and after imaging” value in data set [3] is “none”. Moreover, the “lifetime relative to ICG” value in data set [4] stood at 1.6 times. In addition, in data set [1], the “percent of maximal fluorescence intensity retained over the study period” value was “at least 80%”.

In the case of `CC1(C)C(/C=C/C=C/C=C/C=C2\N(CCCCS(=O)(=O)O)c3ccc4ccccc4c3C2(C)C)=[N+](CCCCS(=O)(=O)[O-])c2ccc3ccccc3c21` [ICG, indocyanine green], the known lifetime in data set [5] is given as 0.56 ns. Also, the half life is reported as 14 h in data set [6] (ambient temperature under normal light); “approximately 20 h” in data set [6] (aqueous solution, darkness, low temperature (8°C)); 2.3 h in data set [6] (aqueous solution, exposure to light at 786 nm). Besides, in data set [3], the “adverse events during and after imaging” value is on record as “none”. Further, the ICG peak remaining in data set [7] was 30%. In addition, the degradation peak in data set [7] came to 70%. Besides, in data set [1], the “percent of maximal fluorescence intensity retained over the study period” value is on record as “at least 80%”.

In the case of RLIEDICLPRWGCLWEDDK (disulfide 7-13; also: Dylight680 conjugated, site not given here) [cABD conjugated to Dylight680], in data set [8], the dissociation constant (Kd) is 32 nM.
